According to ChEMBL document CHEMBL2375308, “Synthesis and selected immunological properties of substituted quino[3,2-b]benzo[1,4]thiazines” (Eur J Med Chem, 2013):

Legend:
PBMC [1] = assay: Inhibition of LPS-induced TNFalpha production in human PBMC at 25 ug/mL after overnight incubation relative to DMSO-treated control; type: functional
In short: (§1)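 Single-donor venous blood diluted 10× in RPMI-1640, 1 mL aliquots, stimulated with LPS (E. coli O111:B4). Compounds added at […]; corresponding DMSO dilutions as controls. Overnight incubation, supernatants frozen at −20 °C, TNF-α measured by biological assay; percentage inhibition versus DMSO control.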

PBMC [2] = assay: Inhibition of LPS-induced TNFalpha production in human PBMC at 5 ug/mL after overnight incubation relative to DMSO-treated control; type: functional; in short: as §1
PBMC [3] = assay: Cytotoxicity against human PBMC cells at 10 ug/mL after 24 hrs by MTT assay relative to DMSO-treated control; type: cell-based
In short: (§2)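 Ficoll-isolated PBMC ([…]) in supplemented RPMI-1640, 2 × 10⁵/well, cultured 24 h with the preparations at the indicated concentrations; compounds dissolved in DMSO (10 mg/mL stock) and diluted in medium.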

PBMC [4] = assay: Cytotoxicity against human PBMC cells at 50 ug/mL after 24 hrs by MTT assay relative to DMSO-treated control; type: cell-based; in short: as §2
PBMC [5] = assay: Antiproliferative activity against PHA-stimulated human PBMC at 10 ug/mL after 4 days by MTT assay relative to DMSO-treated control; type: functional
In short: (§3)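 PBMC from one donor's heparinized blood, Ficoll gradient isolated, in RPMI-1640 with 10% FCS; 2 × 10⁵ cells/well. PHA added at […]; compounds from DMSO stock (10 mg/mL) diluted in medium; matching DMSO dilutions as control. Four-day culture, proliferation read by MTT colorimetry; percentage inhibition versus control.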

PBMC [6] = assay: Antiproliferative activity against PHA-stimulated human PBMC at 50 ug/mL after 4 days by MTT assay relative to DMSO-treated control; type: functional; in short: as §3

| SMILES | inhibition at 25 µg/mL (PBMC [1]) | inhibition at 5 µg/mL (PBMC [2]) | Activity (PBMC [3]) | Activity (PBMC [4]) | Activity (PBMC [5]) | Activity (PBMC [6]) |
| --- | --- | --- | --- | --- | --- | --- |
| CSc1ccc2c(c1)Sc1cc3ccccc3nc1N2CCCNS(C)(=O)=O | 47.5% | 73.7% | Non-toxic | Non-toxic | 57.3% | 65.4% |
| Cc1ccc2c(c1)Sc1cc3ccccc3nc1N2 | 66.6% | 54.1% | 2.4% | 15.4% | -17.9% | -6.2% |
| Brc1ccc2c(c1)Nc1nc3ccccc3cc1S2 | -25% | 11.2% | Non-toxic | Non-toxic | 4.3% | 20.6% |
| CC(=O)NCCCN1c2ccccc2Sc2cc3ccccc3nc21 | 32.2% | -0.4% | Non-toxic | 91.9% | 68.7% | 92.4% |
| Clc1ccc2c(c1)Sc1cc3ccccc3nc1N2CCN1CCCCC1 | 56.7% | -70.5% | 19.2% | 83.8% | 96.3% | 98.2% |
| Clc1cccc2c1Sc1cc3ccccc3nc1N2 | 4.6% | 17% | Non-toxic | 13% | 10.7% | 10.8% |
| FC(F)(F)c1ccc2c(c1)Sc1cc3ccccc3nc1N2 | -5.6% | 51.1% | Non-toxic | Non-toxic | 24.9% | 61% |
| c1ccc2c(c1)Nc1nc3ccccc3cc1S2 | 16.1% | 25.6% | Non-toxic | Non-toxic | 7.1% | 14.4% |
| O=C(NCCCl)NCCCN1c2ccccc2Sc2cc3ccccc3nc21 | 5% | 14.6% | 8.5% | Non-toxic | 11.2% | 77.9% |
| Brc1ccc2c(c1)Sc1cc3ccccc3nc1N2 | 10.1% | 16.2% | Non-toxic | Non-toxic | -9.7% | 19% |
| O=C(NCCCl)NCCCCN1c2ccccc2Sc2cc3ccccc3nc21 | 4.3% | -1.8% | 7.9% | Non-toxic | 16.6% | 88.7% |
| CCOC(=O)NCCCCN1c2ccc(SC)cc2Sc2cc3ccccc3nc21 | 33.1% | 50.9% | Non-toxic | Non-toxic | 44.3% | 27.8% |
| CC(=O)NCCCN1c2ccc(Cl)cc2Sc2cc3ccccc3nc21 | 60.6% | 11.4% | Non-toxic | Non-toxic | 50.8% | 58.3% |
| CSc1ccc2c(c1)Sc1cc3ccccc3nc1N2CCCNC(C)=O | 64.5% | 71.7% | Non-toxic | Non-toxic | 72.5% | 68.8% |
| CCOC(=O)NCCCCN1c2ccccc2Sc2cc3ccccc3nc21 | 12.3% | 0.2% | Non-toxic | Non-toxic | 73.9% | 83.7% |
| Cc1ccc(S(=O)(=O)NCCCCN2c3ccc(Cl)cc3Sc3cc4ccccc4nc32)cc1 | -12.7% | 20.7% | Non-toxic | Non-toxic | 13.2% | 19.8% |
| FC(F)(F)c1cccc2c1Sc1cc3ccccc3nc1N2 | -2.6% | 74.9% | 5% | Non-toxic | 2.3% | 13.6% |
| CCOC(=O)NCCCCN1c2ccc(Cl)cc2Sc2cc3ccccc3nc21 | 8.41% | 13.2% | Non-toxic | Non-toxic | -0.7% | -12% |
| Cc1ccc(S(=O)(=O)NCCCCN2c3ccccc3Sc3cc4ccccc4nc32)cc1 | 12.5% | 15.8% | Non-toxic | Non-toxic | 3.3% | 2.4% |
